Calls of active or inactive are those of the source. No cut-off for these calls is given here.
Legend:
Mus musculus [1] = assay: Anticonvulsant activity in mouse assessed as protection against maximal electroshock-induced seizure at 100 mg/kg, ip pre-treated 0.25 to 4 hrs before electrical stimulation; assay type: functional, organism-based
How it was run: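 Maximal electroshock seizure test in mice, four per condition. Compound was given ip at 10, 30 and 100 mg/kg, and mice were challenged at 0.25, 0.5, 1, 2 and 4 h after treatment. Data are the number protected over the number tested.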

[2] = target: T1, 5-hydroxytryptamine receptor 2C (Homo sapiens, UniProt P28335); assay: Displacement of [3H]-Mesulergine from human 5-HT2C receptor expressed in HEKT cells after 90 mins by microbeta scintillation counting analysis; assay type: cell-based
T1 sequence (P28335 whole entry): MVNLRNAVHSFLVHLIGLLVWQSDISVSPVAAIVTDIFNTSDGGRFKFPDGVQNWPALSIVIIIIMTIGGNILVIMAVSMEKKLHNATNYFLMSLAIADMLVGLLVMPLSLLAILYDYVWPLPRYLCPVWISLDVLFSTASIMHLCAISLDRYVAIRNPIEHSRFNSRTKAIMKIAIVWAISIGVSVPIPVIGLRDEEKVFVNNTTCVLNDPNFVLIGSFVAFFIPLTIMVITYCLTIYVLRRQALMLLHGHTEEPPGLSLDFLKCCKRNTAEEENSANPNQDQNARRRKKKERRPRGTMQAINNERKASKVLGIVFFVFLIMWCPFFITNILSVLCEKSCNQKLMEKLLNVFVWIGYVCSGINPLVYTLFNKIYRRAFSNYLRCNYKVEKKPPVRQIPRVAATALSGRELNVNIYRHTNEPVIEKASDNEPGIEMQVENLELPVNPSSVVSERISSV

Mus musculus [3] = assay: Anticonvulsant activity in mouse assessed as protection against 32/44 mA current-induced seizure at 10 to 100 mg/kg, ip pre-treated 0.25 to 4 hrs before current challenge by 6 Hz psychomotor seizure test; assay type: functional, organism-based
How it was run: (§1)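 Mice received compound intraperitoneally at 10, 30 and 100 mg/kg. At 0.25, 0.5, 1, 2 and 4 h after dosing, four mice per time point were challenged with 32 or 44 mA for 3 s through corneal electrodes to elicit a partial psychomotor seizure. Data are the number of mice protected over the number tested at each time.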

Mus musculus [4] = assay: Anticonvulsant activity in mouse assessed as protection against 44 mA current-induced seizure at 100 mg/kg, ip pre-treated 2 to 4 hrs before current challenge by 6 Hz psychomotor seizure test; assay type: functional, organism-based; how it was run: as §1
Mus musculus [5] = assay: Antinociceptive activity in mouse assessed as tail withdrawal latency at 100 mg/kg, ip by tail flick assay; assay type: functional, organism-based
Mus musculus [6] = assay: Neurotoxicity in mouse assessed as motor impairment at 100 mg/kg, ip after 0.25 to 4 hrs by rotarod test; assay type: toxicity, organism-based; conditions: in vivo
How it was run: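 Rotarod, four mice per condition after ip dosing (10, 30 or 100 mg/kg). The rod turns at a fixed 6 rpm, and each mouse is observed for 1 min. Falling off three times within that minute scores as minimal motor impairment. Results are the number impaired over the number tested at 0.25–4 h.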

[7] = target: T2, 5-hydroxytryptamine receptor 2B (Homo sapiens, UniProt P41595); assay: Displacement of [3H]-LSD from human 5-HT2B receptor expressed in HEK cells after 90 mins by microbeta scintillation counting analysis; assay type: cell-based
[8] = target: T2, 5-hydroxytryptamine receptor 2B; assay: Agonist activity at 5-HT2B receptor (unknown origin) by calcium release assay; assay type: functional
[9] = target: T2, 5-hydroxytryptamine receptor 2B; assay: Antagonist activity at 5-HT2B receptor (unknown origin) by calcium release assay; assay type: functional
Mus musculus [10] = assay: Antinociceptive activity in mouse assessed as increase in pain response latency at 100 mg/kg, ip by hot plate assay; assay type: functional, organism-based
How it was run: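 Mice acclimatized for 10 min, then were placed on a hot plate held at 55 °C inside a clear open-top enclosure. Latency to hindpaw lick, hindpaw flick or jump was timed manually to the nearest 0.1 s.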

[11] = target: T2, 5-hydroxytryptamine receptor 2B; assay: Ratio of IC50 for antagonist activity at 5-HT2B receptor (unknown origin) by calcium release assay to Ki for displacement of [3H]-LSD from human 5-HT2B receptor expressed in baculovirus infected Sf9 cells; assay type: functional
[12] = target: T3, 5-hydroxytryptamine receptor 1A (Homo sapiens, UniProt P08908); assay: Antagonist activity at 5-HT1A receptor (unknown origin) by Tango assay; assay type: functional
T3 sequence (P08908 whole entry): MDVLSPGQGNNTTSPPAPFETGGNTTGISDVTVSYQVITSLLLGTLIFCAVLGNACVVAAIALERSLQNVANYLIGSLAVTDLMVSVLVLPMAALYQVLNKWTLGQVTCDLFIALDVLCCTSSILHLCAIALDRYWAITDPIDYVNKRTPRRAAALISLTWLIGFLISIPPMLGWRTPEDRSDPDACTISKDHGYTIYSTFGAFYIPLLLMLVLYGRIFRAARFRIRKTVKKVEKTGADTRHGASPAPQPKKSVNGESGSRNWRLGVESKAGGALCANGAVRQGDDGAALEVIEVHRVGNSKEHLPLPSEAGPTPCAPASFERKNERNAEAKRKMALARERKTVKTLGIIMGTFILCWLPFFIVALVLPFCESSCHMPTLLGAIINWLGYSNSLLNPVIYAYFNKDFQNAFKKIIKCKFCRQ

[13] = target: T1, 5-hydroxytryptamine receptor 2C; assay: Antagonist activity at 5-HT2C receptor (unknown origin) by calcium release assay; assay type: functional
[14] = target: 5-hydroxytryptamine receptor 1E (Homo sapiens, UniProt P28566); assay: Displacement of [3H]5-HT from human 5-HT1E receptor expressed in HEK cells after 90 mins by microbeta scintillation counting analysis; assay type: cell-based
[15] = target: T4, 5-hydroxytryptamine receptor 2A (Homo sapiens, UniProt P28223); assay: Displacement of [3H]Ketanserin from 5-HT2A (unknown origin) receptor after 90 mins by microbeta scintillation counting analysis
[16] = target: T5, 5-hydroxytryptamine receptor 1D (Homo sapiens, UniProt P28221); assay: Displacement of [3H]5-CT from human 5-HT1D receptor expressed in HEKT cells after 90 mins by microbeta scintillation counting analysis; assay type: cell-based
[17] = target: T6, 5-hydroxytryptamine receptor 3A (Homo sapiens, UniProt P46098); assay: Displacement of [3H]-GR65630 from human 5-HT3 receptor expressed in HEKT cells after 90 mins by microbeta scintillation counting analysis; assay type: cell-based
T6 sequence (P46098 whole entry): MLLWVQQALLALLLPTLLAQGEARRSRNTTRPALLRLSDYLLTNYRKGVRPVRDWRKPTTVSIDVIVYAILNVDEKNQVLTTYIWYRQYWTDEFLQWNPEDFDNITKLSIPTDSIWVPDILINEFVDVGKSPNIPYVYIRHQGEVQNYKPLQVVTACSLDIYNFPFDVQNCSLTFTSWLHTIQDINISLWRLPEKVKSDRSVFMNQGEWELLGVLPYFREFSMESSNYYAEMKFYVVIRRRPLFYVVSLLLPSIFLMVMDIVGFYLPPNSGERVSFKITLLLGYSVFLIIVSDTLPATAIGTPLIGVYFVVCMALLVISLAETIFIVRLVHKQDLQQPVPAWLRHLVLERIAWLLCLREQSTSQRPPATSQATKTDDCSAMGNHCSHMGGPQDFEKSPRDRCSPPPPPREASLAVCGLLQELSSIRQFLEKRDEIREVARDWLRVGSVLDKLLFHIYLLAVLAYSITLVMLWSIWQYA

[18] = target: T7, 5-hydroxytryptamine receptor 7 (Homo sapiens, UniProt P34969); assay: Displacement of [3H]-LSD from human 5-HT7A receptor expressed in HEK cells after 90 mins by microbeta scintillation counting analysis; assay type: cell-based
[19] = target: T4, 5-hydroxytryptamine receptor 2A; assay: Antagonist activity at 5-HT2A receptor (unknown origin) by calcium release assay; assay type: functional
[20] = target: 5-hydroxytryptamine receptor 6 (Homo sapiens, UniProt P50406); assay: Displacement of [3H]-LSD from human 5-HT6 receptor expressed in HEK cells after 90 mins by microbeta scintillation counting analysis; assay type: cell-based
[21] = target: T7, 5-hydroxytryptamine receptor 7; assay: Antagonist activity at 5-HT7A receptor (unknown origin) by Tango assay
[22] = target: 5-hydroxytryptamine receptor 5A (Homo sapiens, UniProt P47898); assay: Displacement of [3H]-LSD from human 5-HT5A receptor expressed in Flp-In CHO cells after 90 mins by microbeta scintillation counting analysis; assay type: cell-based
[23] = target: T5, 5-hydroxytryptamine receptor 1D; assay: Antagonist activity at 5-HT1D receptor (unknown origin) by Tango assay; assay type: functional

Sequence of 5-hydroxytryptamine receptor 1E (P28566 whole entry): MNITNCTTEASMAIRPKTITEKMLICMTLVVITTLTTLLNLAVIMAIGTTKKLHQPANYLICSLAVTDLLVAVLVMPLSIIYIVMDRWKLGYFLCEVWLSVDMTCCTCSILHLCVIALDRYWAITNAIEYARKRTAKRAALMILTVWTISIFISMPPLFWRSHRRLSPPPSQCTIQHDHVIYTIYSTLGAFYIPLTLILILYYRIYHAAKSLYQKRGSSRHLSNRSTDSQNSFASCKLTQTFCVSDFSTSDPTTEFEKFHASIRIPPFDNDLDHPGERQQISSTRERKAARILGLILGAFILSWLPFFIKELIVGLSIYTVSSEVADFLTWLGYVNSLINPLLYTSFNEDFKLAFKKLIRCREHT
T4 sequence (P28223 whole entry): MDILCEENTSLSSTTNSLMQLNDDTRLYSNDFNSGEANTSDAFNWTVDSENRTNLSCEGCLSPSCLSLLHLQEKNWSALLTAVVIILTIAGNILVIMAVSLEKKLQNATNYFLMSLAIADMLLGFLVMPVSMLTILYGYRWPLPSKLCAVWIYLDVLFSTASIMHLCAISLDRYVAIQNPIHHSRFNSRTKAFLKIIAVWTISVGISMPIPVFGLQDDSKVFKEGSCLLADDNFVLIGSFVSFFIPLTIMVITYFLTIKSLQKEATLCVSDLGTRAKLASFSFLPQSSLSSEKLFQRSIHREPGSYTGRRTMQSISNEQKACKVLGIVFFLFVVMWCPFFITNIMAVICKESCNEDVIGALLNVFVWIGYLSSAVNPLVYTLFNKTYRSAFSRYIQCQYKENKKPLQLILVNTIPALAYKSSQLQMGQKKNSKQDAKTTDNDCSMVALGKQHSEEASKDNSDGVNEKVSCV
T5 sequence (P28221 whole entry): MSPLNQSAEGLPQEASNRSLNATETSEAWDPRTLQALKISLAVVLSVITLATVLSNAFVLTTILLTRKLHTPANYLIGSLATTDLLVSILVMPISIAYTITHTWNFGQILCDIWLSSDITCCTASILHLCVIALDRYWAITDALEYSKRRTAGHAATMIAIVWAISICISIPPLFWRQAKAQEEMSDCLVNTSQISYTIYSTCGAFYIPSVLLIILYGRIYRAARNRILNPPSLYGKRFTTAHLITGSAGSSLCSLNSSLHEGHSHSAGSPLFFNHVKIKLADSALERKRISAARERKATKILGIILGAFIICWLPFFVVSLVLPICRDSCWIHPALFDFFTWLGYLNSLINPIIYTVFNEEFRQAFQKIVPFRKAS
T7 sequence (P34969 whole entry): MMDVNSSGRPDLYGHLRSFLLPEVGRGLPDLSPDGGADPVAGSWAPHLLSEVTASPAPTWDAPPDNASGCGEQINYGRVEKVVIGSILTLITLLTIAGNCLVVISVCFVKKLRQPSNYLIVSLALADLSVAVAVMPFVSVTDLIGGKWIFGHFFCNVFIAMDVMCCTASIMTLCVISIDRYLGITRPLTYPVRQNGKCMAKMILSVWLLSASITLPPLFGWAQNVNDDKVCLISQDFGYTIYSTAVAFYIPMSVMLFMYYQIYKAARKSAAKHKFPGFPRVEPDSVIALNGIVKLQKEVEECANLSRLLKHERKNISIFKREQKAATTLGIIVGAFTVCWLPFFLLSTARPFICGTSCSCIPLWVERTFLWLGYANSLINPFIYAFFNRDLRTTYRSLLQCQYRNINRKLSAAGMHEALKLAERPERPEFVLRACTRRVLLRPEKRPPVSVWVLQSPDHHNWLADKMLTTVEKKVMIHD
Sequence of 5-hydroxytryptamine receptor 5A (P47898 whole entry): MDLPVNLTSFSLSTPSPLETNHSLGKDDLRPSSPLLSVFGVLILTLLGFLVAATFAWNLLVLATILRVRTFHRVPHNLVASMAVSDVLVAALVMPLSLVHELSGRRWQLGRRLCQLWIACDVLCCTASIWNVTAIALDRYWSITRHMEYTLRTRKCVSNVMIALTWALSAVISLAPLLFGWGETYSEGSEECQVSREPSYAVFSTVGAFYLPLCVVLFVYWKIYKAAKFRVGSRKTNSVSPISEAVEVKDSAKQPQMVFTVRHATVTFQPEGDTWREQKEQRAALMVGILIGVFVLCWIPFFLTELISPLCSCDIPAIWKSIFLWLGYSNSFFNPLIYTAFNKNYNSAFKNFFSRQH
T2 sequence (P41595 whole entry): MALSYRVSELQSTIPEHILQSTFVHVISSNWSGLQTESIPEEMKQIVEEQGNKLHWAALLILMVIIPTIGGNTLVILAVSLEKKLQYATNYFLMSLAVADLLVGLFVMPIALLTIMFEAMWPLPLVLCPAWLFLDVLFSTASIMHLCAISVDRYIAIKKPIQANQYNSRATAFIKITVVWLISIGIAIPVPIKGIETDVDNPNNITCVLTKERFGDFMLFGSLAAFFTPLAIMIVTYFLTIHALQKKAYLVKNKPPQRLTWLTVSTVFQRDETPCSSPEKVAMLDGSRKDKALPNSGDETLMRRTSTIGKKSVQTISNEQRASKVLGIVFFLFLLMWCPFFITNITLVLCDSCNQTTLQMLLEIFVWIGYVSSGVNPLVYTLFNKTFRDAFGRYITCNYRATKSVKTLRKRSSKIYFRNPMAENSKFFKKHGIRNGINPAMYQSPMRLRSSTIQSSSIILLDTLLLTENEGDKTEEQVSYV
Sequence of 5-hydroxytryptamine receptor 6 (P50406 whole entry): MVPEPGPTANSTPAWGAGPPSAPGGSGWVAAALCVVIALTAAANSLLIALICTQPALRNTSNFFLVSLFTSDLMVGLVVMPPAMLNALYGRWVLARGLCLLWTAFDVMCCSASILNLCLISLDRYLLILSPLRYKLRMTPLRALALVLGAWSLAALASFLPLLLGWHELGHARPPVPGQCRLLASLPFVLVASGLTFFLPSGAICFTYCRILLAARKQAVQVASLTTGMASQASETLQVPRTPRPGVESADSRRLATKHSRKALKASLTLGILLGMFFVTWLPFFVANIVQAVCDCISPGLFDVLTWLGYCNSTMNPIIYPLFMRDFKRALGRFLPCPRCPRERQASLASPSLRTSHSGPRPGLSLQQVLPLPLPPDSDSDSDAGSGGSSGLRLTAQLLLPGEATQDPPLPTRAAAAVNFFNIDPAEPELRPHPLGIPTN

Row | SMILES | Ki [2] | Ki [7] | IC50 [9] | IC50 [12] | IC50 [13] | Ki [14] | Ki [15] | Ki [16] | Ki [17] | Ki [18] | Ki [20] | IC50 [21] | Ki [22] | other results
1 | C[C@@H]1SC(c2ccccc2O)=N[C@H]1CO | 1600 nM | 130 nM | 18 µM | – | – | – | – | – | – | – | – | – | – | Activity (Mus musculus [1]): inactive; Activity (Mus musculus [3]): Active; Activity (Mus musculus [4]): inactive; Activity (Mus musculus [5]): inactive; Activity (Mus musculus [6]): Non-Toxic; Activity [8]: inactive; Activity (Mus musculus [10]): Active; Ratio [11]: 50 to 140
2 | COC(=O)[C@H](Cc1cnc[nH]1)NC(=O)[C@H]1N=C(c2ccccc2O)S[C@@H]1C | 820 nM | 1000 nM | 10 µM | > 10 µM | > 10 µM | 1400 nM | 310 nM | 3300 nM | – | – | – | – | – | –
3 | Oc1ccccc1C1=NC(Cc2c[nH]cn2)C(c2ccccc2)S1 (racemic) | 770 nM | 100 nM | 3.8 µM | > 10 µM | > 10 µM | 2400 nM | 1100 nM | 2200 nM | 860 nM | > 10 µM | 2200 nM | > 10 µM | 4.7 µM | IC50 [19]: 13 µM; IC50 [23]: > 10 µM
4 | C[C@@H]1SC(c2ccccc2O)=N[C@H]1Cc1c[nH]cn1 (racemic) | 140 nM | 47 nM | 0.8 µM | > 10 µM | 6.8 µM | > 10000 nM | 1400 nM | 2000 nM | 240 nM | 3.6 µM | 2600 nM | – | > 10 µM | –
5 | C[C@@H]1SC(c2ccccc2)=N[C@H]1Cc1c[nH]cn1 (relative stereo) | 1200 nM | 380 nM | 10 µM | > 10 µM | – | > 10000 nM | 5800 nM | 800 nM | 150 nM | > 10 µM | > 10000 nM | > 10 µM | > 10 µM | –
